pEC50: −log10 of the molar value.
Assays:
[1] = target: Platelet-derived growth factor receptor beta (Homo sapiens, UniProt P09619); experiment: Inhibition of PDGFRbeta in human HCT116 cells by cellular phosphorylation assay; assay type: cell-based, HCT-116
Summary of the method: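 Cells expressing PDGFRβ were treated with compound, then stimulated to give maximal autophosphorylation in controls. Cells were lysed, and receptor phosphorylation was quantified by sandwich ELISA with a receptor-specific capture antibody and an anti-phosphotyrosine antibody. EC50 from a sigmoidal curve relative to the stimulated high control. Nine concentrations, 1 nM–10 μM in half-log steps, each in duplicate.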

[2] = target: T1, Aurora kinase A (Homo sapiens) (UniProt O14965); experiment: Residual activity of Aurora-A at 0.1 uM by microplate scintillation counting
T1 sequence (whole entry): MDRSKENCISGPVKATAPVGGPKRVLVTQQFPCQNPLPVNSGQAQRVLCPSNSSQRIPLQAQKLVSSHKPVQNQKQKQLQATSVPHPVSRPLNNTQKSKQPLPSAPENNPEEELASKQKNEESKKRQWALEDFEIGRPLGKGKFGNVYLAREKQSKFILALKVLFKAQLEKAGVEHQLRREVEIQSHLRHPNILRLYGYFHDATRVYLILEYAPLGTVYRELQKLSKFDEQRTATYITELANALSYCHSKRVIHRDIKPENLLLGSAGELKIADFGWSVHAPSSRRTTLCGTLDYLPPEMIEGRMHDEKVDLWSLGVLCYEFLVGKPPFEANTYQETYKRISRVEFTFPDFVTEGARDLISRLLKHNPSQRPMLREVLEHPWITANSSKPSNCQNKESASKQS

[3] = target: T2, MAP kinase-activated protein kinase 5 (Homo sapiens) (UniProt Q8IW41); experiment: Residual activity of MAPKAPK5 at 10 uM by microplate scintillation counting
T2 sequence (whole entry): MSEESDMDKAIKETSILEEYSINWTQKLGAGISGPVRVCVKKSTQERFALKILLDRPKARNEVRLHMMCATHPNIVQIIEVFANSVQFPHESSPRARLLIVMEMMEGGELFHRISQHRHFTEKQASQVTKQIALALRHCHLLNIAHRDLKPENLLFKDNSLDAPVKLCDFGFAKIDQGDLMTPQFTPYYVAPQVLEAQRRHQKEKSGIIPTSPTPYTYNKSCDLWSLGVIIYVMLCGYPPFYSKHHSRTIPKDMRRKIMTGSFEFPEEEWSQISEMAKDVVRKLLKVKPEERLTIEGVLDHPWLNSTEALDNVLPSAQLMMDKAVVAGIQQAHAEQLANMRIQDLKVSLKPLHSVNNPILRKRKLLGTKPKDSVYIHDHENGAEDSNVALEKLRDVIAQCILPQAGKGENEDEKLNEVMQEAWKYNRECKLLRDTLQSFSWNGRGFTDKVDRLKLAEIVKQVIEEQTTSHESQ

[4] = test system: Epidermal growth factor receptor (Homo sapiens), P00533 [L858R]; experiment: Residual activity of EGFR L858R mutant at 10 uM by microplate scintillation counting
[5] = target: Epidermal growth factor receptor (Homo sapiens, UniProt P00533); experiment: Inhibition of EGFR in human HCT116 cells by cellular phosphorylation assay

Chain of Platelet-derived growth factor receptor beta (P09619 whole entry): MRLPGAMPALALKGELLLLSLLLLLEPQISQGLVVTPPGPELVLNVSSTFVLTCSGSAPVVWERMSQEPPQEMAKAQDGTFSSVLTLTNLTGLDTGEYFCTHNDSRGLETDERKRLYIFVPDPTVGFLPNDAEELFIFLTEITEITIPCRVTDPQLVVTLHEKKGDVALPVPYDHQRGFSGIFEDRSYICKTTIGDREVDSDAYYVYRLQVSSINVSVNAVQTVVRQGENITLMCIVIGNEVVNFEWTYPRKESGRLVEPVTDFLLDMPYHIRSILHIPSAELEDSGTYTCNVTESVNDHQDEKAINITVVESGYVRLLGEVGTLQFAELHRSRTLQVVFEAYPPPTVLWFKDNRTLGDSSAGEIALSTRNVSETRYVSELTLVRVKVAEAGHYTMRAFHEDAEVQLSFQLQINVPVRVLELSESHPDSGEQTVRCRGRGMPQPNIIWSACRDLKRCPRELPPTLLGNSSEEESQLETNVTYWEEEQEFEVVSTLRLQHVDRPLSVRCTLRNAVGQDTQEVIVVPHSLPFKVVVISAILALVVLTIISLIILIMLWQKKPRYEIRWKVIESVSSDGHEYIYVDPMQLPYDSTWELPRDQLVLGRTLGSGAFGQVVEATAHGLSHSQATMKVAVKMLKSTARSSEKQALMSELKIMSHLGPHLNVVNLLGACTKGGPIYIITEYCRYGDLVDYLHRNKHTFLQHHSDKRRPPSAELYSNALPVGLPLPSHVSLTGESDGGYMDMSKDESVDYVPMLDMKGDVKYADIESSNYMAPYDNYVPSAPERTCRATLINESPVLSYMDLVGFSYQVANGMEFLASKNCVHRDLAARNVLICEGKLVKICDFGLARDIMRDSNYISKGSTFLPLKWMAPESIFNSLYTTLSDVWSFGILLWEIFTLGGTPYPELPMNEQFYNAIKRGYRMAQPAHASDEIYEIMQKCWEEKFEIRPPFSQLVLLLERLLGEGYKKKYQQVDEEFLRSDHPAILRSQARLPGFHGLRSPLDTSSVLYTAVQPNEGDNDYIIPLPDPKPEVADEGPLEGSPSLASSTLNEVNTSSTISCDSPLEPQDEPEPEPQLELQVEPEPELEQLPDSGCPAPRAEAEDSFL

Compound	pEC50 [1]	residual activity [2] [%]	residual activity [3] [%]	residual activity [4] [%]	pEC50 [5]
COc1cc2c(Oc3ccc(-c4nc5ccccc5s4)cc3)ncnc2cc1OCCCN1CCN(C)CC1	6.77	52	143	22	
COc1cc2c(Oc3ccc(-c4nc5ccccc5s4)cc3)ncnc2cc1OCCCN1CCCC1	5.70	68	109	46	
COc1cc2c(Oc3ccc(-c4nc5ccccc5s4)cc3F)ncnc2cc1OCCCN1CCN(C)CC1		65	134	24	< 5.00
